{"source": "ChEMBL document CHEMBL3774372", "about": "“Design, physico-chemical properties and biological evaluation of some new N-[(phenoxy)alkyl]- and N-{2-[2-(phenoxy)ethoxy]ethyl}aminoalkanols as anticonvulsant agents” (Bioorg Med Chem, 2016)", "key": {"Mus musculus [1]": {"system": "Mus musculus", "assay": "Anticonvulsant activity in mouse assessed as protection against 6 Hz psychomotor seizure at 50 mg/kg, ip after 0.5 hrs", "type": "functional, organism-based", "summary_of_the_method": "(§1)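 Suspension in 0.5% methylcellulose given ip to mice; corneal stimulation with 0.2 ms monopolar rectangular pulses at 6 Hz for 3 s from a constant current device, mice restrained then released to observation cage. Protected if normal exploratory behaviour resumed within 10 s of stimulation. Scored as protected/tested, 4 mice per group.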"}, "Mus musculus [2]": {"system": "Mus musculus", "assay": "Anticonvulsant activity in mouse assessed as protection against 6 Hz psychomotor seizure at 50 mg/kg, ip after 2 hrs", "type": "functional, organism-based", "summary_of_the_method": "as §1"}, "Rattus norvegicus [3]": {"system": "Rattus norvegicus", "assay": "Anticonvulsant activity in pilocarpine-induced status epilepticus Sprague-Dawley rat model at 100 mg/kg, ip after 1 hr during post stage 3 seizure", "type": "functional, organism-based", "summary_of_the_method": "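Rats given pilocarpine 50 mg/kg ip and observed to first convulsive seizure (Racine stage 3–5, time zero); test drug then given ip in 0.5% methylcellulose. Efficacy = halting further stage 3–5 convulsive seizures; scored protected/tested, time after first stage 3 seizure.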"}, "[4]": {"assay": "Ratio of drug level in brain to plasma in CD1 mouse at 1 mg/kg, iv administered as single dose measured after 30 mins by LC/ESI-MS/MS analysis", "type": "ADME, organism-based", "settings": "brain and plasma, read-out: BPR"}, "Mus musculus [5]": {"system": "Mus musculus", "assay": "Tmax in CD1 mouse plasma at 12.92 mg/kg, ig measured up to 240 mins by LC/ESI-MS/MS analysis", "type": "ADME, organism-based", "settings": "in vivo, po, 4 h"}, "Mus musculus [6]": {"system": "Mus musculus", "assay": "AUC (0 to infinity) in CD1 mouse plasma at 1 mg/kg, iv measured up to 240 mins by LC/ESI-MS/MS analysis", "type": "ADME, organism-based", "parameters": "dose 1 mg/kg, time infinity, route intravenous", "settings": "in vivo, 4 h"}, "[7]": {"assay": "Ratio of drug level in brain to plasma in CD1 mouse at 12.92 mg/kg, ip administered as single dose measured after 5 mins by LC/ESI-MS/MS analysis", "type": "ADME, organism-based", "settings": "brain and plasma, read-out: BPR"}, "[8]": {"assay": "MRT in CD1 mouse brain at 12.92 mg/kg, ip measured up to 240 mins by LC/ESI-MS/MS analysis", "type": "ADME, organism-based"}, "Mus musculus [9]": {"system": "Mus musculus", "assay": "Analgesic activity in mouse assessed as reduction in AUC of formalin-induced licking time during inflammatory phase at 13 mg/kg, ip relative to control", "type": "functional", "summary_of_the_method": "(§2)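 Formalin injected into a mouse hindlimb; total licking time taken as pain intensity. Compound given ip at 13 mg/kg as a suspension in 0.5% methylcellulose; vehicle-only animals served as controls.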"}, "Mus musculus [10]": {"system": "Mus musculus", "assay": "Neurotoxicity in mouse at 30 mg/kg, ip after 4 hrs by rotarod test", "type": "toxicity, organism-based", "settings": "in vivo", "summary_of_the_method": "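Mice were dosed ip with compound suspended in 0.5% methylcellulose. Rotarod: a 1 in. knurled rod turning at 6 rpm. Neurotoxicity was scored as failure to stay on the rod for at least 1 min in each of three trials. Results are given as the number of animals affected out of the number tested.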"}, "Rattus norvegicus [11]": {"system": "Rattus norvegicus", "assay": "Toxicity in pilocarpine-induced status epilepticus Sprague-Dawley rat assessed as death at 400 mg/kg, ip", "type": "organism-based", "settings": "in vivo", "summary_of_the_method": "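Pilocarpine 50 mg/kg ip given to male Sprague-Dawley rats (150–180 g). At the first stage 3–5 seizure (Racine scale), compound was given ip to groups of 8. Deaths and protection were recorded at 0.25–4 h; weight change was measured 24 h after the first stage 3 seizure.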"}, "[12]": {"assay": "Ratio of drug level in brain to plasma in CD1 mouse at 12.92 mg/kg, ip administered as single dose measured after 120 mins by LC/ESI-MS/MS analysis", "type": "ADME, organism-based", "settings": "brain and plasma, read-out: BPR"}, "[13]": {"assay": "MRT in CD1 mouse brain at 1 mg/kg, iv measured up to 240 mins by LC/ESI-MS/MS analysis", "type": "ADME, organism-based"}, "[14]": {"assay": "MRT in CD1 mouse plasma at 12.92 mg/kg, ip measured up to 240 mins by LC/ESI-MS/MS analysis", "type": "ADME, organism-based"}, "Mus musculus [15]": {"system": "Mus musculus", "assay": "AUMC (0 to infinity) in CD1 mouse plasma at 1 mg/kg, iv measured up to 240 mins by LC/ESI-MS/MS analysis", "type": "ADME, organism-based", "settings": "in vivo, 4 h", "summary_of_the_method": "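Male CD1 mice fasted overnight, single iv dose 1 mg/kg; sampled at 0, 5, 15, 30, 60, 120 and 240 min (one sample per mouse, four mice per time), under ketamine/xylazine. Heparinized plasma quantified by validated LC/ESI-MS/MS; non-compartmental moment method; AUMC extrapolated to infinity using terminal rate constant from log-linear regression.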"}, "Mus musculus [16]": {"system": "Mus musculus", "assay": "Cmax in CD1 mouse plasma at 12.92 mg/kg, ip measured up to 240 mins by LC/ESI-MS/MS analysis", "type": "ADME, organism-based", "parameters": "dose 12.92 mg/kg, route intraperitoneal", "settings": "in vivo, 4 h"}, "[17]": {"assay": "Half life in CD1 mouse plasma at 1 mg/kg, iv measured up to 240 mins by LC/ESI-MS/MS analysis", "type": "ADME, organism-based", "summary_of_the_method": "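Male CD1 mice, fasted overnight, were dosed iv at 1 mg/kg. Under ketamine/xylazine, blood was collected at 0, 5, 15, 30, 60, 120 and 240 min, one sample per animal, four mice per time point. Plasma concentrations were measured by LC/ESI-MS/MS. Terminal t1/2 was taken as 0.693/kz, with kz from log-linear regression, using non-compartmental analysis.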"}, "[18]": {"assay": "Cmax in CD1 mouse brain at 1 mg/kg, iv measured up to 240 mins by LC/ESI-MS/MS analysis", "type": "ADME, organism-based", "parameters": "dose 1 mg/kg, route intravenous"}, "Mus musculus [19]": {"system": "Mus musculus", "assay": "Analgesic activity in mouse assessed as reduction in AUC of formalin-induced licking time during acute phase at 13 mg/kg, ip relative to control", "type": "functional", "summary_of_the_method": "as §2"}, "Vibrio harveyi": {"system": "Vibrio harveyi", "assay": "Antimutagenic activity against Vibrio harveyi BB7 assessed as inhibition of NQNO-induced mutagenicity after 48 hrs", "type": "functional", "summary_of_the_method": "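V. harveyi cultures grown exponentially to A600 0.1 at 30 °C, exposed to test compound for 15 min, then to NQNO, and grown on to A600 0.3–0.4. 5 × 10⁶ cells plated on BOSS agar with neomycin (100, final). Neomycin-resistant colonies counted after 48 h at 30 °C. Result given as % inhibition of NQNO mutagenicity; three independent repeats.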"}, "[20]": {"assay": "Ratio of drug level in brain to plasma in CD1 mouse at 12.92 mg/kg, ip administered as single dose measured after 60 mins by LC/ESI-MS/MS analysis", "type": "ADME, organism-based", "settings": "brain and plasma, read-out: BPR"}, "Rattus norvegicus [21]": {"system": "Rattus norvegicus", "assay": "Anticonvulsant activity in rat assessed as protection against maximal electric shock-induced seizures at 30 mg/kg, po measured after 0.5 hrs", "type": "functional, organism-based", "summary_of_the_method": "(§3)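 Rats dosed ip or orally as 0.5% methylcellulose suspension; maximal electroshock at listed time. Protection = abolition of hindlimb tonic extension; 4 rats per group, scored protected/tested.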"}, "Mus musculus [22]": {"system": "Mus musculus", "assay": "Anticonvulsant activity in mouse assessed as protection against 6 Hz psychomotor seizure at 20 mg/kg, ip after 4 hrs", "type": "functional, organism-based", "summary_of_the_method": "as §1"}, "Rattus norvegicus [23]": {"system": "Rattus norvegicus", "assay": "Anticonvulsant activity in rat assessed as protection against maximal electric shock-induced seizures at 30 mg/kg, po measured after […]", "type": "functional, organism-based"}, "[24]": {"biological_target": "Melatonin receptor type 1A (Homo sapiens) (UniProt P48039)", "sequence (P48039 whole entry)": "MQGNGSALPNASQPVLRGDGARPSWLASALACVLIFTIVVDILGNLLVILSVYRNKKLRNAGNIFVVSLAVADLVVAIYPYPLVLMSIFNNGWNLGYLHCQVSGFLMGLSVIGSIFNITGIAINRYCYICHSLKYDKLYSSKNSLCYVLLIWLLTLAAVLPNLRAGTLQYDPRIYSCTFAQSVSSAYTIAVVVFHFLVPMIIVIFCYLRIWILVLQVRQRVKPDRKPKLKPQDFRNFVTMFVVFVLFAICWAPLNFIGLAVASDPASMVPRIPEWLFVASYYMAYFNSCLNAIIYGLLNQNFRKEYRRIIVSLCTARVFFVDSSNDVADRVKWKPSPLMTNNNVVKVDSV", "assay": "Displacement of [125I]2-iodomelatonin from human recombinant ML1A receptor expressed in CHO cells at 10^-5 M", "type": "cell-based", "summary_of_the_method": "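Radioligand binding screen run at a single test concentration of 10^-5 M. Each target used its stated receptor source (human recombinant CHO or HEK-293 cells, endogenous cell lines, or rat tissue membranes) with the listed radioligand.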"}, "Rattus norvegicus [25]": {"system": "Rattus norvegicus", "assay": "Anticonvulsant activity in rat assessed as protection against maximal electric shock-induced seizures at 30 mg/kg, ip measured after 2 hrs", "type": "functional, organism-based", "summary_of_the_method": "as §3"}}, "note": "Active and inactive are the calls of the source. The rule behind the calls is not given here."}
{"smiles": "Cc1cccc(C)c1OCCOCCN[C@H](C)CO", "values": [{"measurement": "Activity", "setting": "Mus musculus [1]", "value": "Active"}, {"measurement": "Activity", "setting": "Mus musculus [2]", "value": "inactive"}, {"measurement": "Activity", "setting": "Rattus norvegicus [3]", "value": "inactive"}]}
{"smiles": "Cc1cccc(C)c1OCCOCCN[C@H](C)CO.Cl", "values": [{"measurement": "Kp at 0.5 h", "setting": "[4]", "value": 5.41}, {"measurement": "Tmax", "setting": "Mus musculus [5]", "value": 5, "unit": "min"}, {"measurement": "AUC", "setting": "Mus musculus [6]", "value": 1030, "unit": "ng·h/mL"}, {"measurement": "Kp at 5 min", "setting": "[7]", "value": 1.13}, {"measurement": "MRT", "setting": "[8]", "value": 83.1, "unit": "min"}, {"measurement": "inhibition in vivo at 13 mg/kg", "setting": "Mus musculus [9]", "value": 81.1, "unit": "%"}, {"measurement": "Activity", "setting": "Mus musculus [10]", "value": "Non-toxic"}, {"measurement": "Activity", "setting": "Rattus norvegicus [11]", "value": "Non-toxic"}, {"measurement": "Kp at 2 h", "setting": "[12]", "value": 2.86}, {"measurement": "MRT", "setting": "[13]", "value": 50.1, "unit": "min"}, {"measurement": "MRT", "setting": "[14]", "value": 85.2, "unit": "min"}, {"measurement": "AUMC", "setting": "Mus musculus [15]", "value": 956, "unit": "ng·h²/mL"}, {"measurement": "Cmax", "setting": "Mus musculus [16]", "value": 1190, "unit": "ng/mL"}, {"measurement": "half-life", "setting": "[17]", "value": 51.5, "unit": "min"}, {"measurement": "Cmax", "setting": "[18]", "value": 11500, "unit": "ng/mL"}, {"measurement": "inhibition in vivo at 13 mg/kg", "setting": "Mus musculus [19]", "value": 54.9, "unit": "%"}, {"measurement": "inhibition (INH)", "setting": "Vibrio harveyi", "value": 75, "unit": "%"}, {"measurement": "Kp at 1 h", "setting": "[20]", "value": 1.91}]}
{"smiles": "Cc1cccc(C)c1OCCOCCN[C@@H](C)CO", "values": [{"measurement": "Activity", "setting": "Rattus norvegicus [21]", "value": "inactive"}, {"measurement": "Activity", "setting": "Mus musculus [22]", "value": "inactive"}, {"measurement": "Activity", "setting": "Rattus norvegicus [23]", "value": "inactive"}, {"measurement": "inhibition", "setting": "[24]", "value": -7.5, "unit": "%"}, {"measurement": "Activity", "setting": "Rattus norvegicus [25]", "value": "inactive"}]}
